The list is not random: actives were taken first. Their share in the collection is about 4.3%.
CHO parental Ca = signal in parental CHO cells, OX1R antagonist counter-screen | parental CHO-K1, ATP-induced calcium, Fluo-8 fluorescence | inhibition, % at 5.6 µM | 330,000 tested, 0.63% active | AID 463079;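 active means inhibition above that plate's mean sample inhibition plus 3 SD, cut at about 26% in these data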
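Material: parental CHO cells / Compound: single nominal dose of 5.6 µM per compound / Signal: Fluo-8 fluorescence / Replicates: singlicate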
OX1R antag-1 = blocks the human orexin 1 receptor; CHO/OX1R cells, Fluo-8 calcium fluorescence, orexin A; inhibition, % at 5 µM; 330,000 tested, 0.43% active; AID 434989; O43613;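 active means inhibition above its plate's threshold, mean inhibition of all tested compounds on the plate plus 3 SD, cut at about 37% in these data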
GalR3 antag = human GalR3 antagonism; HEK293 GalR3-CNG cAMP membrane potential fluorescence; galR3 body fused to GalR1 C-terminus; 360,000 tested, 0.44% active; inhibition, % at 3 µM; O60755;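 active means inhibition above the screen-wide average plus 3 SD, cut at about 13% in these data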;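 further: forskolin and galanin both at EC90 stimulate the cells; cAMP rise reported by CNG channel membrane potential dye signal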
Target sequence (O60755 1-299 limits assumed): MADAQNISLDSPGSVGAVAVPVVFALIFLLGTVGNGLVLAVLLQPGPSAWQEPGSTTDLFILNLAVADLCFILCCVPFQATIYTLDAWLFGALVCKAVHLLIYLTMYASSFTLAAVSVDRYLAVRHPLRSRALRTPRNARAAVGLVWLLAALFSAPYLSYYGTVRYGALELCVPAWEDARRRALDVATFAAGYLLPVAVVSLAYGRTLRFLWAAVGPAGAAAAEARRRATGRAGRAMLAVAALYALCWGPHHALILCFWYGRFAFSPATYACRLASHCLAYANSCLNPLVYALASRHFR
OX1R antag-2 = blocks the human orexin 1 receptor; 330,000 tested, 1.8% active; OX1R-expressing cells, FRET antagonist read-out; inhibition, % at 6.6 µM; O43613; in the data active means inhibition mostly above about 38%, no sharp cut-off; inactive means mostly below about 40%
TAAR1 agonist = agonists of human TAAR1 | 360,000 tested, 0.99% active | Q96RJ0 | activation, % at 3 µM | AID 624467 | CHO RD-HGA16 TAAR1, Fluo-8 calcium fluorescence; vehicle wells 0%, saturating PEA agonist 100%;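 active means activation above the mean activation of all test compounds in the run plus 3 SD, cut at about 38% in these data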
Target sequence (Q96RJ0 whole entry, looked up): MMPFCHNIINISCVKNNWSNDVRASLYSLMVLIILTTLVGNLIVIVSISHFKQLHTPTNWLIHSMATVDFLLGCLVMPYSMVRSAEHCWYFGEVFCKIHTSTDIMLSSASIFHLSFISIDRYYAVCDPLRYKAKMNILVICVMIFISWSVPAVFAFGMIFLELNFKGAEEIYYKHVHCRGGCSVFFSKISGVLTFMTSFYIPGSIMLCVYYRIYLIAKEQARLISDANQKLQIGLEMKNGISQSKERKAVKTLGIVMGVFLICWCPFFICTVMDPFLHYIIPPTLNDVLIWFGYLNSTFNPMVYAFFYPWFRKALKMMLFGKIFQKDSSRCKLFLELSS
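Signal – calcium-sensitive Fluo-8 signal, excitation 470-495, emission 515-575 nm · System – RD-HGA16 (CHO) cells co-expressing Gα16 and hTAAR1 · Incubation – 17-24 h seeding, 75 min 37 °C dye, 30 min RT · Compound dosing – 3 µM single concentration · Repeats – no replicates (n 1)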
TAAR1 antagonist = antagonists of human TAAR1; 360,000 tested, 1.5% active; AID 624466; inhibition, % at 3 µM; CHO RD-HGA16 TAAR1, Fluo-8 calcium fluorescence, antagonist;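 active means inhibition above a per-plate cutoff, the mean inhibition of test compounds on that plate plus 3 SD, cut at about 49% in these data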
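System: RD-HGA16 CHO cells with stable hTAAR1 and Gα16 | Probe or stimulus: EC80 β-phenethylamine stimulus | Dosing: 3 µM, single point | Times: Dye loading 75 min at 37 °C, then 30 min room temperature | Measured by: Fluo-8 calcium-sensitive fluorescence | Read-out basis: % inhibition of agonist calcium response | Replicates: n of 1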
Numbers stand for hits; . = inactive; / = not tested or not shown; + = active, no number.

SMILES | CHO parental Ca | OX1R antag-1 | GalR3 antag | OX1R antag-2 | TAAR1 agonist | TAAR1 antagonist
COc1cc2c(cc1OC)C1CCc3cc4c(cc3C1N=C2)OCO4 (stereo not drawn) | / | / | . | / | . | .
Cc1ccccc1CN1CCN(C(=O)[C@H]2O[C@@H](n3cnc(C(N)=O)n3)[C@H](O)[C@@H]2O)CC1 | / | / | . | / | . | .
CC1CCc2c(sc(NC(=O)CSc3nc(N)cc(=O)[nH]3)c2C(N)=O)C1 (stereo not drawn) | / | / | . | / | . | .
CCOc1ccc(CN2CCN(Cc3cc4ccccc4[nH]3)CC2CCO)cc1 (stereo not drawn) | / | / | . | / | 42 | .
O=C(Nc1ccc(N2CCCCC2)cc1)C1CCCN1S(=O)(=O)c1ccc(F)cc1 (stereo not drawn) | . | . | . | . | . | .
CC1(C(=O)Nc2ccc3c(c2)OCCO3)CCN1C(=O)C1(c2ccc(Cl)cc2)CCC1 (stereo not drawn) | / | / | . | / | . | .
CN(C)c1ncnc2c1ncn2[C@H]1CN(Cc2cccs2)C[C@@H](CO)O1 | / | / | . | / | . | .
O=C1C(Cc2ccccc2)Nc2ncnc(N3CCc4ccccc4C3)c2N1Cc1ccc(Cl)cc1 (stereo not drawn) | . | . | / | . | / | /
COC(=O)NC1c2ccccc2Oc2ccccc21 | . | . | . | . | . | .
Cc1ccc(S(=O)(=O)N(CCC(=O)NCc2ccccc2F)c2ccccc2)cc1 | . | . | . | 25.5 | . | .
CCOC(=O)c1cccc(NC(=O)CCNS(=O)(=O)c2cc(Br)cnc2N)c1 | . | . | . | 63 | . | .
COC(=O)c1ccc(N2CCN(C)CC2)c(NC(=O)c2sc3ccccc3c2Cl)c1 | . | . | . | . | . | .
CC1(C)OC(=O)N(c2ccccc2)C12C=Cc1cc(Br)ccc1O2 (stereo not drawn) | 36 | . | . | . | . | .
COc1ccc(-c2csc(NCCc3nc4cc(Cl)c(Cl)cc4n3CCCO)n2)cc1 | . | . | . | . | . | 55
CCOC(=O)c1oc2ccccc2c1N | . | . | . | . | . | .
O=C(COC(=O)COc1ccccc1F)Nc1ccc2c(c1)OCO2 | . | . | . | . | . | .
CCCC(=O)NC1=C(Cl)C(=O)c2ccccc2C1=O | / | / | . | / | 54.0 | 51.7
Cc1cc(/C=C2\C(=N)N3N=C(S(C)(=O)=O)SC3=NC2=O)c(C)n1Cc1ccccc1 | . | . | . | 58 | . | .
O=C(Nc1ccncc1)C1CCN(S(=O)(=O)c2ccccc2C(F)(F)F)CC1 | . | . | . | . | . | .
COc1cc(-c2c(CCO)sc3ccccc23)cc(OC)c1OC | / | / | . | / | . | .
O=C(CSc1nnc2scc(-c3ccccc3)n12)Nc1nsc(-c2ccccc2)n1 | . | . | / | 73 | / | /
CC12CCC(=O)C=C1CCC1C2CCC2(C)C(c3csc(N)n3)CCC12 (stereo not drawn) | / | / | . | / | . | 51
CCOC(=O)COn1c(=O)c(-c2ccc(OC)cc2)[n+]([O-])c2ccccc21 | . | . | . | 46 | . | .
Cc1oc(C(C)(C)C)cc1C(=O)Nc1cccc(/C=C/C(=O)O)c1 | . | . | . | . | . | .
COc1ccc(NC(=O)COc2ccc(/C=C/c3cccc[n+]3C)cc2OC)cc1 | . | . | . | . | . | .
SMILES | CHO parental Ca | OX1R antag-1 | GalR3 antag | OX1R antag-2 | TAAR1 agonist | TAAR1 antagonist
COc1ccc(S(=O)(=O)N2CCOCC2)cc1NC(=O)C1CCCCN1S(=O)(=O)c1ccccc1 (stereo not drawn) | / | / | . | / | . | .
O=[N+]([O-])c1ccc(-c2nnc3cccc(Cl)n23)cc1 | . | . | . | 49 | . | .
COc1ccc(NC(=O)COC(=O)c2cc(=O)c3ccccc3o2)cc1OC | . | . | . | . | . | .
CCCOc1cc(N(CC)CC)ccc1/C=C(/C#N)c1nc2ccc(C)cc2[nH]1 | 75 | 118 | . | . | 41 | 77
CSc1nc(N)n2nccc2n1 | / | / | . | / | . | .
COc1cc2cccc(OC)c(=O)c2c(O)c1OC | . | . | . | 65.8 | . | .
Cc1ccc(C)c(NCCCCCCCC(=O)O)c1 | / | / | . | / | . | .
Cc1oc2c(c1C(=O)c1ccccc1)C(=O)C(=O)c1ccccc1-2 | . | . | . | + | . | .
COc1ccc(-c2nc3ccccn3c2Cl)cc1 | . | . | . | 43 | . | .
O=C(c1cc2c(c(-c3cccc(-c4ccncc4)c3)n1)[C@@H](CCO)N(C(=O)c1ccc3c(c1)OCO3)C2)N1CCOCC1 | / | / | . | / | . | .
CCOC(=O)/C=C/C(=O)Nc1ccc(Oc2ccccc2)cc1 | 43.6 | . | . | . | . | .
CCc1ccc(NC(=O)Cn2nc(C(F)(F)F)c3c2CCC3)cc1 | 40 | . | . | . | . | .
Cc1ccc(-c2csc(NC(=O)c3c(C)noc3C)n2)cc1C | . | . | . | 32.2 | . | .
CCN=C1NC(c2ccccc2C(F)(F)F)C(C(=O)OC)=C(C)N1Cc1ccc(C(F)(F)F)cc1 (stereo not drawn) | / | / | . | / | . | .
O=[N+]([O-])c1nn(-c2ccccc2)n(O)c1=NC1CCN(Cc2ccccc2)CC1 | . | . | . | 46.2 | . | .
O=C(N/N=C/c1cccc(Oc2ccccc2)c1)c1cccc(Br)c1 | . | . | . | . | . | 57
CCOC(=O)/C(C#N)=C1/C=C(C)NC(c2ccccc2O)=N1 | . | . | . | 40 | . | .
Brc1cc2c(cc1Br)OCCOCCOCCOCCO2 | . | . | . | . | . | .
COc1ccccc1N(CC(O)Cn1nc(C)cc1C)S(=O)(=O)c1ccccc1 (stereo not drawn) | . | . | . | 47.4 | . | .
Cc1cccc(C)c1-n1c(C)cc(/C=N\Nc2ccc([N+](=O)[O-])cn2)c1C | . | . | . | . | . | 51
CC(C)(CSc1ncccn1)NS(=O)(=O)c1ccccc1 | . | . | . | . | . | .
COc1cccc(NC(=O)CCc2nnc3ccc(N4CCN(c5cccc(OC)c5)CC4)nn23)c1 | . | . | / | . | / | /
O=C(NCCOc1ccccc1F)C1CC(=O)N(c2ccc3c(c2)OCCO3)C1 (stereo not drawn) | . | . | . | . | . | .
CCCN(CC(=O)Nc1ccccc1OC)C(=O)c1ccc2[nH]c3c(c2c1)CC(C)CC3 (stereo not drawn) | . | . | . | . | . | 51
